Assay results reported in ChEMBL document CHEMBL6177916, “Synthesis, in silico and bio-evaluation studies of new isothiocyanate derivatives with respect to COX inhibition and H2S release profiles” (RSC Med Chem, 2025).
The source made the active and inactive calls. The calls are words filed in the database; no cut-off is given here.

Assays:
[1] = Induction of H2S release in PBS at pH 7.4 at 100 uM measured over 4 hrs by microplate reader based analysis; format: functional
How it was run: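 Compounds (DMSO-dissolved) were diluted to 100 μM final in phosphate buffer, pH 7.4, containing 1 mM L-cysteine. This was combined with a detection mix of N,N-dimethyl-1,4-phenylenediamine sulfate (20 mM) plus 1% w/v Zn(OAc)2, reacted with 30 mM FeCl3. A670 was read every 5 min until no meaningful increase was seen.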

[2] = test system: RAW264.7; assay: Cytotoxicity against mouse RAW264.7 cells assessed as cell viability at 10 to 20 uM measured after 24 hrs by MTT assay; format: functional, cell-based; conditions: dose 10-20 µM
How it was run: (§1)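 RAW 264.7 murine macrophages were seeded at 4 × 10^5 cells per mL and grown 24 h at 37 °C. They were then stimulated with 1 μg mL−1 LPS, with or without compound (DMSO-dissolved) at 10 and 20 μM, for 24 h. MTT was added for 2 h, formazan was dissolved in DMSO, and A570/620 was read. Controls were no inhibitor/no LPS and LPS alone, with comparisons made against LPS alone. Data are ≥3 biological replicates, mean ± SEM, one-way ANOVA with Dunnett.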

[3] = test system: RAW264.7; assay: Antiinflammatory activity against LPS induced mouse RAW264.7 cells assessed as decrease in cell viability at 10 to 20 uM relative to control; format: functional; conditions: dose 10-20 µM; how it was run: as §1
[4] = biological target: T1, Prostaglandin G/H synthase 2 (Homo sapiens, UniProt P35354); assay: Inhibition of human recombinant COX-2 using arachidonic acid as substrate at 10 uM preincubated for 10 mins followed by substrate addition and measured after 30 secs
T1 sequence (P35354 whole entry): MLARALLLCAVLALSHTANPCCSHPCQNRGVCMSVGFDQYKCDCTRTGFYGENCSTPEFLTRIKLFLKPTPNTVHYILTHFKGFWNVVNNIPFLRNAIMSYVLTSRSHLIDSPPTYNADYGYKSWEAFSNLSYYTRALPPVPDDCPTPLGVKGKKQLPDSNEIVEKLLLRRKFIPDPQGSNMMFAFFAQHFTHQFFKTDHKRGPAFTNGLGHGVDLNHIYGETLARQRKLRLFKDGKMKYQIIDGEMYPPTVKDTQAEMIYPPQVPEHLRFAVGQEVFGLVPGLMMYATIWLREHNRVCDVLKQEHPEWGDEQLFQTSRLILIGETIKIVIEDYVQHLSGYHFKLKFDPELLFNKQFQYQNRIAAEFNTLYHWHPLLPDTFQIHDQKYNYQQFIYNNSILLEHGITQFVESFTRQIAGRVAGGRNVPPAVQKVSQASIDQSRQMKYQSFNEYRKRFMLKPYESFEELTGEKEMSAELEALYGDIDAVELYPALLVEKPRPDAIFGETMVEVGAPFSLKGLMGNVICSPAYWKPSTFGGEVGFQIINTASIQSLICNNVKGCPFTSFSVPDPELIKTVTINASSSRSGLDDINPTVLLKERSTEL

Structure (SMILES)	Activity [1]	Activity [2]	Activity [3]	IC50 [4]
O=C(OCCc1ccc(N=C=S)cc1)c1ccc(F)cc1	10.9 µM	–	–	–
OCCc1ccc(N=C=S)cc1	36.8 µM	inactive	<80%	–
C[S+]([O-])CCCCN=C=S (configuration not stated) [SULFORAPHANE]	43.5 µM	–	–	6.35 µM
CC(C)CC(=O)OCCc1ccc(N=C=S)cc1	11.7 µM	inactive	–	–
OCCc1ccc(N=C=S)c(Br)c1	35.5 µM	inactive	<80%	–
O=C(OCCc1ccc(N=C=S)cc1)c1ccccc1	11.3 µM	inactive	<80%	–
O=C(OCCc1ccc(N=C=S)cc1)c1ccc([N+](=O)[O-])cc1	11.5 µM	inactive	<80%	–
COc1ccc(C(=O)OCCc2ccc(N=C=S)cc2)cc1	11.2 µM	inactive	–	–
N#Cc1cc(CCO)ccc1N=C=S	35.7 µM	inactive	<80%	–
